Measured values as given in ChEMBL document CHEMBL3856186, “Partial Activation and Inhibition of TRPV1 Channels by Evodiamine and Rutaecarpine, Two Major Components of the Fruits of Evodia rutaecarpa” (J Nat Prod, 2016).
Activity calls are given as the source filed them. The calls are words filed in the database; no cut-off is given here.

How the values were obtained:
Format in all cases: cell-based
[1] = target: Transient receptor potential cation channel subfamily V member 1 (Rattus norvegicus) (UniProt O35433); assay: Partial antagonist activity at rat TRPV1 expressed in HEK293 cells assessed as inhibition of proton-induced channel current at 2 uM at -60 mV holding potential co-treated with proton by whole-cell patch clamp method
Procedure, shortened: (§1)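 Proton-activated currents were recorded in rat TRPV1-expressing HEK293 cells held at −60 mV in whole-cell mode, with bath buffered to pH 6 with 10 mM MES, at ~25 °C. Peak current amplitude was the read-out.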

[2] = target: Transient receptor potential cation channel subfamily V member 1 (Rattus norvegicus) (UniProt O35433); assay: Agonist activity at rat TRPV1 channel expressed in HEK293 cells assessed as induction of maximum channel current at 50 uM at -60 mV holding potential by whole-cell patch-clamp method
Procedure, shortened: (§2)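 Rat TRPV1 cDNA and an EGFP reporter were cotransfected into HEK293 cells, with recording 1 day later. Whole-cell voltage clamp was run at room temperature (~25 °C) in standard bath (2 mM CaCl2, pH 7.4) with a KCl/MgATP/EGTA pipette solution. Steps from −100 to +100 mV (100 ms) gave I–V curves. Agonist was applied until desensitization, and peak current was scored. EC50 came from a sigmoidal fit.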

[3] = target: Transient receptor potential cation channel subfamily V member 1 (Rattus norvegicus) (UniProt O35433); assay: Partial antagonist activity at rat TRPV1 expressed in HEK293 cells assessed as inhibition of proton-induced channel current at 1 or 50 uM and -60 mV holding potential pretreated for 60 secs prior to proton-challenge by whole-cell patch clamp method (reference value: 185.1 +/- 38.6 pA/pF); procedure, shortened: as §1
[4] = target: Transient receptor potential cation channel subfamily V member 1 (Rattus norvegicus) (UniProt O35433); assay: Agonist activity at rat TRPV1 channel expressed in HEK293 cells assessed as outward rectifying current at 50 uM and -60 mV holding potential by whole-cell patch-clamp method; procedure, shortened: as §2
[5] = target: Transient receptor potential cation channel subfamily V member 1 (Rattus norvegicus) (UniProt O35433); assay: Agonist activity at rat TRPV1 channel expressed in HEK293 cells assessed as induction of inward current at 50 uM and -60 mV holding potential by whole-cell patch-clamp method; procedure, shortened: as §2
[6] = target: Transient receptor potential cation channel subfamily V member 1 (Rattus norvegicus) (UniProt O35433); assay: Agonist activity at rat TRPV1 channel expressed in HEK293 cells assessed as reversal potential at 50 uM and -60 mV holding potential by whole-cell patch-clamp method; procedure, shortened: as §2
[7] = target: Transient receptor potential cation channel subfamily V member 1 (Rattus norvegicus, UniProt O35433); assay: Agonist activity at rat TRPV1 channel expressed in HEK293 cells assessed as induction of channel current at -60 mV holding potential by whole-cell patch-clamp method; procedure, shortened: as §2
Transient receptor potential cation channel subfamily V member 1, sequence (O35433 whole entry): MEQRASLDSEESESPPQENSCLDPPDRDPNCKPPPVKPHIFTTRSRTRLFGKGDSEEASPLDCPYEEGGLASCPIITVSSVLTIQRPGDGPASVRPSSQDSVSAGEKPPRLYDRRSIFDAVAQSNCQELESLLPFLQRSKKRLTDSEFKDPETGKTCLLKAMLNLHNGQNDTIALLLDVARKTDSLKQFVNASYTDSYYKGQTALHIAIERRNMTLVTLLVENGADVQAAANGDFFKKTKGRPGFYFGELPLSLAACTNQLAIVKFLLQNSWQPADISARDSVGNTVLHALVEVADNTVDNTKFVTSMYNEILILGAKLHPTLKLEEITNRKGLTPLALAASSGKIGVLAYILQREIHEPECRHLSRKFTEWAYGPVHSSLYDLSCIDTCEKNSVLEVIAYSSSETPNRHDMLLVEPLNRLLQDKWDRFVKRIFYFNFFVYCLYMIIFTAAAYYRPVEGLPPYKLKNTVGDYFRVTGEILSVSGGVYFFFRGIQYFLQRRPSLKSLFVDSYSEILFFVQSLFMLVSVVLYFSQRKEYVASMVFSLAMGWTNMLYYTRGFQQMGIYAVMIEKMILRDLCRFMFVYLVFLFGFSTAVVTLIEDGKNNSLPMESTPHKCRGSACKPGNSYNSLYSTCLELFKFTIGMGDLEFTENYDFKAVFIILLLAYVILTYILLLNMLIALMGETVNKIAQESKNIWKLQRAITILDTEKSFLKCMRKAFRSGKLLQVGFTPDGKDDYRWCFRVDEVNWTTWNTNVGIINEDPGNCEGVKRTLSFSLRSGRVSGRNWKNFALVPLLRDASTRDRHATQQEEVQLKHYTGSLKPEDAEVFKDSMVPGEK

Transient receptor potential cation channel subfamily V member 1 (Rattus norvegicus), sequence (O35433 whole entry): as above

SMILES: O=c1c2ccccc2nc2n1CCc1c-2[nH]c2ccccc12 [RUTAECARPINE]
- Activity [1]: -200 pA/pF
- Activity [2]: -55 pA/pF
- Activity [3]: -157 pA/pF
- Activity [4]: Active
- Activity [5]: Active
- Activity [6]: 0 mV
- EC50 [7]: 2060 nM
